From PubChem
Arrestin-AP2 inh = inhibitors of beta-arrestin/AP2 binding, primary screen, biochemical, GPCR trafficking, flow cytometry | beta-arrestin 1 C-terminal peptide binding to AP2 beta2-adaptin appendage (human) | FITC-arrestin peptide / GST-AP2 beads; AP2 beta2 appendage carries R879A mutation | inhibition, % at 10 µM | 0.31% of 340,000 active | AID 504490, 2011;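 active = inhibition above a set limit, near 3 SD of compounds lacking own fluorescence, cut at about 54% in these data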;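 also: plate controls were DMSO wells for no effect and 5 µM unlabelled arrestin peptide for full effect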
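System: GST-AP2 R879A glutathione beads. Medium: PBS with 0.05% Tween 20 and 0.1% BSA. Also added: FITC-arrestin peptide, 50 nM. Incubation: 12 min plus 1 h, RT. Measured by: high-throughput flow cytometry of beads, ex 488, em 535 nm. Evaluation: percent drop in bead-associated FITC signal.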
SENP1 inh = human SENP1 catalytic domain inhibitors, primary screen, biochemical, FRET, uHTS; AID 624204, 2012; 0.21% of 360,000 active; inhibition, % at 10 µM; recombinant SENP1 catalytic domain, CyPet-SUMO1-YPet FRET cleavage; Sentrin-specific protease 1 (Homo sapiens), Q9P0U3;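 active = inhibition at least 30% at 10 µM, raw YFP signal under a set limit, fluorescence ratio 0.5 to 1.5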;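 also: 0% = enzyme with DMSO and 100% = no enzyme wells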
Target sequence (Q9P0U3 419-644 limits assumed): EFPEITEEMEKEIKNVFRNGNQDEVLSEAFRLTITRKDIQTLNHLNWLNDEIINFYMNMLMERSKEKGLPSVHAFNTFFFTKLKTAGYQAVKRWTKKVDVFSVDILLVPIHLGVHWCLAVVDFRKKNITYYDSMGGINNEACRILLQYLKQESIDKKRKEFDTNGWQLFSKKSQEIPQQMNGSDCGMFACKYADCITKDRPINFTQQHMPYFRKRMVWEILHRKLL
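system = hSENP1 catalytic domain, recombinant | reagent = SFCypet-SUMO1-SFYpet substrate at 25 nM | doses = one dose per compound, 10 µM, 0.5% DMSO | incubation = enzyme reaction for 50 min at room temperature, dark | measured by = FRET, CFP and YFP emission | controls = no-enzyme low, enzyme-DMSO high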
FAS-TE inh = FAS thioesterase domain inhibitors, primary screen, biochemical, fluorescence intensity, uHTS. 0.67% of 360,000 active. recombinant FAS-TE, OMFH fluorogenic substrate, fluorescence endpoint. inhibition, % at 15 µM;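 active = compounds whose normalised, plate-corrected inhibition of enzyme fluorescence in the single-dose primary screen is 50% or more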;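 also: 0% = DMSO with enzyme and 100% = substrate without enzyme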
JMJD2C inh = inhibitors of GASC-1 histone demethylase, primary screen, biochemical, fluorescence, DELFIA europium. 0.069% of 330,000 active. GST-JMJD2C(1-420) H3K9me3 demethylation. AID 2099, 2009. inhibition, % at 2.35 µM. Lysine-specific demethylase 4C (Homo sapiens), Q9H3R0;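 active = more than half of a compound's replicate wells show inhibition beyond 50%, single wells judged on their own value; inconclusive = some, but no more than half, of replicates pass 50% inhibition; inactive = no replicate passes 50% inhibition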;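 also: signal counts dimethyl H3K9 product captured on neutravidin plate; 0% = median of DMSO wells and 100% = 0.3 times that DMSO median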
Target sequence (Q9H3R0 1-420 limits assumed): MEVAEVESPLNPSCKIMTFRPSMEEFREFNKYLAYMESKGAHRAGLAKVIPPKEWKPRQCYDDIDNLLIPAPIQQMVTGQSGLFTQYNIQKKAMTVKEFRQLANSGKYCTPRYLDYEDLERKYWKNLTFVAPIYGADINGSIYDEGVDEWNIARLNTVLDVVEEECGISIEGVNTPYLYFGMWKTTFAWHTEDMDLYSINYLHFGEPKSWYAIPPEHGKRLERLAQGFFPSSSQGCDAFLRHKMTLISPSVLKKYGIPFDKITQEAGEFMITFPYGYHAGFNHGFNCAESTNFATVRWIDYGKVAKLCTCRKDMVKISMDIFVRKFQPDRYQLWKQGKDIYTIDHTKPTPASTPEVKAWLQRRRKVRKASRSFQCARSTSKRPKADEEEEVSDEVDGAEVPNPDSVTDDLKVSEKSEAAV
SENP1 inh conf = human SENP1 catalytic domain inhibitors, confirmation, biochemical, FRET endpoint, single concentration | inhibition, % at 10 µM | AID 651678, 2012 | 34% of 520 active | recombinant SENP1, CyPet-SUMO1-YPet FRET cleavage | shares compounds with SENP1 inh; in the data active = inhibition mostly above about 35%, no sharp cut-off; inactive = mostly below about 32%;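 also: 0% = enzyme with DMSO and 100% = no enzyme control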
SENP1 kinetic = human SENP1 catalytic domain inhibitors, confirmation, biochemical, kinetic FRET, single concentration | shares compounds with SENP1 inh | recombinant SENP1, CyPet-SUMO1-YPet FRET kinetic cleavage | inhibition, % at 10 µM | 26% of 520 active | AID 651690, 2012; in the data active = inhibition mostly above about 32%, no sharp cut-off; inactive = mostly below about 29%;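 also: 0% = DMSO with enzyme and 100% = no enzyme substrate only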
Active calls of the source: *; ? = inconclusive; nt = not tested or not shown. Shown are actives, neighbours in structure and some others; about 1.1% of the full set was active somewhere.

SMILES | Arrestin-AP2 inh | SENP1 inh | FAS-TE inh | JMJD2C inh | SENP1 inh conf | SENP1 kinetic
CCOC(=O)C1(Cc2ccc(OC)cc2)CCN(C(=O)C2=CCCC2)CC1 | -10.9 | 2.0 | 0.0 | -4.0 | nt | nt
CCCCCCSc1ccc([C@@H]2[C@H]3C(=O)N(C)C(=O)[C@H]3[C@]3(C(=O)OC)CCCCN23)cc1OC | 20.1 | -7.1 | 26.4 | -1.2 | nt | nt
CNc1ccc(/C=C(\C#N)c2ccccn2)cc1[N+](=O)[O-] | 1.0 | 46.3* | -3.2 | 14.6 | 30.7 | 23.1
COc1ccc(/C=N/N2C(=O)CSC2=S)cc1Br | 22.8 | 40.2* | -10.1 | -9.1 | 45.9* | 31.1*
NC(=S)c1cc2cc(Br)ccc2oc1=O | -8.1 | 45.3* | -1.5 | 7.6 | 66.9* | 50.8*
Cc1ccccc1NC(=O)c1cccc(C(=O)Nc2ccccc2C)n1 | 17.7 | 37.6* | 9.4 | -13.6 | -5.0 | -4.3
Cn1c(/C(C#N)=C(\O)c2ccc([N+](=O)[O-])s2)nc2ccccc21 | -9.0 | 46.5* | -6.6 | 2.1 | 10.7 | 12.5
O=C(Nc1ccc2c(c1)OCCO2)C(c1ccnc2ccccc12)N1CCN(c2ccc(F)cc2)CC1 (stereo not given) | nt | -0.8 | 23.9 | nt | nt | nt
Cc1ccc(NP(=O)(c2ccc(N(C)C)cc2NC(=O)c2cccs2)N2CCOCC2)cc1 (stereo not given) | 6.7 | 3.3 | 18.6 | 6.8 | nt | nt
CCOC1=C2[C@@H](CN(S(=O)(=O)c3ccc(C)cc3)[C@H]2c2cccs2)[C@H]2C(=O)N(c3ccccc3)C(=O)[C@H]2C1 | nt | 0.2 | 11.6 | nt | nt | nt
CCc1cccc(CC)c1-n1c(SCC(=O)N2CCc3ccccc3C2)nnc1-c1cccnc1 | -7.8 | 36.8* | 11.4 | 2.2 | 11.3 | 14.4
O=C(O)c1ccc(N/N=C/c2cccc3nccnc23)cc1 | 6.7 | 53.4* | -3.4 | 0.5 | 46.4* | 38.9*
O=C(C[n+]1cc(Br)cc2ccccc21)c1ccc(Br)cc1 | -2.6 | 52.1* | 2.4 | 23.3 | 14.3 | 8.0
NC(=O)C[n+]1cccc2ccccc21 | -9.5 | 39.4* | -10.7 | -9.0 | 8.8 | 8.8
COc1ccc(/C=C2\CCn3c2nc2cc(C(=O)O)ccc2c3=O)cc1 | 34.1 | 2.6 | -4.5 | -30.7 | nt | nt
CC(=O)Nc1ccc(NS(=O)(=O)Cc2ccccc2)cc1 | 23.8 | -0.4 | -1.3 | 2.0 | nt | nt
Cc1c(/C=N/NC(=O)CNc2ccccc2)c2ccccn2c1C(=O)c1ccc(Cl)cc1 | 13.2 | 30.6* | 32.7 | -3.0 | 30.7 | 20.1
CCOC(=O)c1sc(N=NC2=C(O)CC(C)(C)CC2=O)c(C(=O)OCC)c1C | -10.9 | 56.4* | -12.1 | -9.0 | 29.9 | 20.1
O=C(CSc1ccc(-c2ccccc2)nn1)N1CCN(c2ccccc2)CC1 | 3.9 | 4.3 | -10.0 | 13.2 | nt | nt
O=c1[nH]ncc2c3ccccc3n(Cc3cccc(Cl)c3)c12 | -12.8 | 86.0* | -4.6 | -0.8 | 106.4* | 62.3*
O=C(N/N=C/c1ccc(O)c([N+](=O)[O-])c1)C(O)(c1ccccc1)c1ccccc1 | 9.8 | 0.3 | -4.9 | -6.2 | nt | nt
O[C@@H]1CN(CC2CCCCC2)[C@@H](c2ccccc2)C[C@H]1n1cc(C2CC2)nn1 | nt | -3.0 | 7.0 | nt | nt | nt
C=CCNC(=O)c1cccc2c1C(=O)c1ccc(N3CCOCC3)cc1S2(=O)=O | 6.8 | 80.1* | -11.1 | -56.9 | 61.0* | 44.7*
O=[N+]([O-])c1ccc(O)c(/C=N/Nc2ccccn2)c1 | 19.3 | 13.6 | 7.5 | -13.9 | nt | nt
CN(c1ccccc1)S(=O)(=O)c1cccc(C(=O)NCCc2c[nH]c3ccccc23)c1 | -8.1 | 2.3 | 20.1 | 0.4 | nt | nt
SMILES | Arrestin-AP2 inh | SENP1 inh | FAS-TE inh | JMJD2C inh | SENP1 inh conf | SENP1 kinetic
CC(C)c1ccc2nc3sc(C(=O)N4CCc5ccccc5C4)c(N)c3cc2c1 | -4.1 | 61.4* | -4.3 | -16.4 | 81.5* | 51.0*
O=C1C=C(c2cccc(Cl)c2O)C[C@@H](c2ccc3c(c2)OCO3)C1 | 15.5 | 49.9* | 28.9 | 5.2 | 95.4* | 76.8*
CCCNc1nc2ccccc2n2c(C)nnc12 | 19.9 | 30.8* | 1.6 | 8.9 | 5.2 | 9.8
N#Cc1ccccc1S(=O)(=O)N1CCN(C(=O)[C@@H]2CCCN2C(=O)c2cccs2)CC1 | 4.8 | -2.3 | -8.6 | 1.4 | nt | nt
O=C(NN1C(=O)C2C(c3ccccc3)C=CC(c3ccccc3)C2C1=O)c1ccccc1 (stereo not given) | 27.3 | 40.6* | 35.6 | -4.5 | 5.5 | 6.0
COc1ccc(-c2nc3ncccn3c2Nc2ccccc2)cc1 | 22.9 | 37.0* | -0.9 | 3.1 | -4.7 | 22.8
O=C(C[n+]1cc(Br)cc2ccccc21)c1ccc(Cl)cc1 | -0.6 | 44.0* | -2.1 | -23.2 | 9.2 | 6.0
Cc1cc(C)c2cc(C)c3nnc(SCC(=O)NCc4ccc5c(c4)OCO5)n3c2c1 | 21.8 | -0.7 | 3.6 | -2.8 | nt | nt
Cc1nc(-c2cccc(NC(=O)c3cc4cc(Br)ccc4oc3=O)c2)cs1 | -22.9 | 37.8* | 10.4 | 13.2 | -8.9 | -5.7
Cc1ccc(-c2ccc(SCC(=O)N3CCN(c4ccccc4)CC3)nn2)cc1 | -8.8 | 32.0* | -9.9 | 15.9 | 9.3 | 12.6
Cc1cc(C)c2cc(C#N)c(SCC(=O)NCc3ccco3)nc2c1 | 5.4 | 40.6* | -0.7 | -6.8 | 3.0 | 15.9
COc1ccc([C@H]2CC(=O)C=C(c3cccc(Cl)c3O)C2)cc1OC | 4.4 | 33.2* | -1.0 | 5.1 | 74.0* | 61.7*
O=CN1Cc2[nH]c3ccccc3c2N(c2ccc(Cl)cc2)C1=O | 16.0 | 31.5* | -9.6 | 0.1 | -8.7 | 28.6
CCN(CC(=O)Nc1ccc(NC(C)=O)cc1)C(=O)CSc1ncnc2sc(C)c(C)c12 | 12.6 | 41.2* | -1.0 | 1.1 | 89.0* | 68.3*
O=C(O)Cn1c(SCCOc2ccccc2)nc2ccccc21 | 8.2 | 2.5 | 4.0 | -0.7 | nt | nt
CCOC(=O)c1c2c3c(c(Cl)ccc3[nH]c1=O)C(=O)c1ccccc1-2 | -3.6 | 57.3* | 40.2 | -16.6 | 40.0* | 23.7
CC(OC(=O)c1ccccc1Br)C(=O)Nc1nc(-c2cccc([N+](=O)[O-])c2)cs1 (stereo not given) | -1.6 | 1.2 | 5.3 | 54.9 | nt | nt
C=CCOc1c(Br)cc(/C=C2/NC(=S)N(C(C)=O)C2=O)cc1OC | -4.8 | 54.6* | -2.8 | 3.5 | 39.6* | 56.5*
N#Cc1cc2c(nc1SCc1cccc(Cl)c1)CCCCC2 | 3.8 | -0.5 | 15.7 | 31.3 | nt | nt
Cn1c(=O)c2[nH]c(-c3ccccc3Cl)c(O)c2n(C)c1=O | 7.6 | 31.6* | -17.4 | -11.0 | 10.7 | 15.7
CCOC(=O)c1c(C)[nH]c(C)c1C(=O)COC(=O)c1ccc(OC)c(OC)c1 | 21.4 | -2.7 | -8.0 | 39.8 | nt | nt
